# Bioassay records deposited in PubChem by The Scripps Research Institute Molecular Screening Center.
# Most compounds without a hit are left out; they make up all but 1.8% or so of the library.
# HTRA1 inhibitor – blocks human HTRA1 serine peptidase. inhibition, % at 5.96 µM. recombinant HTRA1, FP-rhodamine activity-based probe, fluorescence polarization. 340,000 tested, 0.5% active. Q92743; in the data active = inhibition above about 36%;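 note: 0% = enzyme with DMSO and 100% = wells lacking enzyme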
# SIAE inh – inhibitors of human sialic acid acetylesterase SIAE; inhibition, % at 9.66 µM; 370,000 tested, 0.69% active; Q9HAT2; SIAE FP-Rh probe binding, fluorescence polarization;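 active = inhibition above a cutoff: mean of compounds within the control limits plus 3 SD of those, cut at about 17% in these data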;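 note: 0% = plate median of compound wells and 100% = probe without SIAE protein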
# DDE Tn7 FP inh – disrupts Tn7 cyclic peptide binding to fibrin D-Dimer-E complex. P02675. inhibition, % at 8.3 µM. FP displacement of FITC-Tn7 peptide from fibrin DD(E); 0% = median of compound wells per plate. 370,000 tested, 0.13% active;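 active = inhibition above the mean of compounds falling within the control limits plus 3 SD of them, cut at about 14% in these data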;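 note: 0% = plate median of compound wells and 100% = 10 µM Aha-Tn7 peptide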
# Target sequence (P02675 whole entry, looked up): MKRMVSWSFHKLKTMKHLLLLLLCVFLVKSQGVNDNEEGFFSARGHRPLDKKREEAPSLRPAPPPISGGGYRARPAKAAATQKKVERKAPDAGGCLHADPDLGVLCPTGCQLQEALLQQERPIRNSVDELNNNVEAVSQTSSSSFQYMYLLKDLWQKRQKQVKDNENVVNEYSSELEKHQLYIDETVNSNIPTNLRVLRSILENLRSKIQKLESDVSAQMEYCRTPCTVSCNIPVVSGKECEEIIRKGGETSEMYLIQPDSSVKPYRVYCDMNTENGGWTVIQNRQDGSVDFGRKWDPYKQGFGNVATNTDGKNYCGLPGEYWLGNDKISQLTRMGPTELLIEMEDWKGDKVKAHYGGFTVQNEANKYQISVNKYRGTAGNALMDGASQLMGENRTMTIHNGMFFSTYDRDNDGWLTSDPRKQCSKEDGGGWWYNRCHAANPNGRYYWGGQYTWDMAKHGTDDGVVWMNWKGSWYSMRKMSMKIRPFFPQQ
#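 system = human fibrin DD(E) protein | quantity = DD(E) 2 µM final | medium = Tris/NaCl/CaCl2 buffer, pH 7.8 | also added = labelled Tn7 tracer, 0.1 µM | compound dosing = single point at 8.3 µM | timing = compound with protein 10 min, then 3 h after probe, room temperature | signal = FP measurement | benchmarks = Aha-Tn7 high control | repeats = one replicate per compound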
# mABHD4 FP – inhibitors of mouse ABHD4; Q8VD66; purified mABHD4, FP-Rh probe fluorescence polarization; inhibition, % at 8.92 µM; 370,000 tested, 0.54% active; AID 720543;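 active = inhibition exceeding the mean over every tested compound plus 3 SD, cut at about 30% in these data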;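 note: 0% = plate median of compound wells and 100% = S159A mutant with DMSO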
#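 Assay system: mouse ABHD4 enzyme, wild type / Also added: fluorescent activity-based probe FP-Rh / Doses: single nominal dose of 8.92 µM, 0.89% DMSO final / Timing: 45 min compound pre-incubation plus 60 min probe step, 25 °C / Signal: FP readout, ex 525 nm / em 598 nm / Control set: S159A mutant/DMSO as 100%, compound-well median as 0%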
# TCR-CD3 inh – human TCR-CD3 binding inhibition; TAMRA-labeled TCR probe fluorescence, biochemical; inhibition, % at 9.4 µM; 360,000 tested, 0.37% active;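 note: recombinant mutant TCR 2C K166C tagged with TAMRA read by polarization; 0% = receptor in buffer alone and 100% = receptor with positive control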
# Tn6 DDE FP – inhibitors of Tn6 peptide binding to human fibrin DD(E) | 370,000 tested, 0.21% active | inhibition, % at 8.3 µM | P02675 | Fibrin DD(E) TRITC-Tn6 fluorescence polarization displacement;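 active = inhibition above a per-campaign cutoff: mean of compounds within control limits plus 3 SD, cut at about 15% in these data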;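 note: 0% = median of all compound wells on the plate and 100% = blocking peptide control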
# BSA probe FL – counter-screen for TCR-CD3 interaction inhibitors: BSA probe; shares compounds with TCR-CD3 inh; TAMRA-labeled BSA probe fluorescence counterscreen; inhibition, % at 9.4 µM; 1,200 tested, 10% active; in the data active = inhibition above about 23%;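 note: 0% = buffer low control and 100% = reference high control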
# TCR-CD3 conf – TCR-CD3 interaction inhibition, confirmation | shares compounds with TCR-CD3 inh | TAMRA-labeled TCR probe fluorescence binding assay | inhibition, % at 9.4 µM | 1,200 tested, 48% active
# The depositor's hits bear a star; x = not tested or not shown. Cut-off read from the data, not from the text of the source, unless noted: active = inhibition above about 19%; inactive = the rest.
SMILES,HTRA1 inhibitor,SIAE inh,DDE Tn7 FP inh,mABHD4 FP,TCR-CD3 inh,Tn6 DDE FP,BSA probe FL,TCR-CD3 conf
C#CCn1c(=NC(=O)c2ccc(S(=O)(=O)N3CCCc4ccccc43)cc2)sc2cc(S(N)(=O)=O)ccc21,-128,-130,7,-109,21*,-8,19,23*
COCCCNC(=S)N/N=C/c1ccc(O)cc1O,x,13,-4,2,20*,-6,-16,-5
NS(=O)(=O)c1cccc(NC(=O)COC(=O)CN2C(=O)c3ccccc3C2=O)c1,4,4,6,-2,2,4,x,x
COc1ccc(NC(=O)CN(C)C(=O)/C=C/c2cn(-c3ccccc3)nc2-c2ccc(F)cc2)cc1,-19,-24,-2,-5,-5,0,x,x
NS(=O)(=O)c1cc(C(=O)NC2CCSc3ccccc32)ccc1Cl (stereo not drawn),-178,-43,0,-36,40*,-24,0,36*
COc1ccc(/C=N/NC(=O)c2ccc(F)cc2)cc1CN1CCc2cc(OC)c(OC)cc2C1C (stereo not drawn),-14,-2,0,-2,8,7,x,x
O=C(Nc1cccc(Cl)c1)OC1CCC12CCC(c1ccccc1)CC2 (stereo not drawn),x,-16,7,-27,x,-4,x,x
COc1ncnc2c1NC1=C(S2)C(=NCCC(=O)O)CC(C)(C)C1,15,-5,7,12,29*,11,53*,41*
Cn1nnnc1SCC(=O)Nc1cc(C(C)(C)C)nn1-c1ccccc1,-2,-2,-4,-2,-1,2,x,x
Cc1nn(-c2ccc(F)cc2)c2nc(N)c(C#N)c(-c3cccs3)c12,-21,-9,-4,-17,5,4,x,x
O=C1CNC(=S)N1CCc1ccc(O)c(O)c1,x,9,-4,22,31*,1,-12,27*
O=C(O)c1ccc(NS(=O)(=O)c2cccc(C(=O)Nc3ccc(Br)cc3)c2)cc1,-1,-8,9,-19,1,-4,x,x
O=C(N/N=C/c1c(O)n(Cc2ccco2)c(=O)[nH]c1=O)c1ccccc1,14,15,0,16,23*,-4,-2,20*
COc1ccc(NC(=O)CN(C)C(=O)/C=C/c2cn(-c3ccccc3)nc2-c2ccc(C)cc2)cc1,-114,-72,4,-40,32*,-9,2,6
COc1cc(C(=O)NCC(C)(C)CNC(=O)c2cc(OC)c(OC)c(OC)c2)cc(OC)c1OC,1,-7,-1,-4,5,-5,x,x
CN(/N=C/c1ccccc1O)C(=S)c1ccccc1,-8,-2,-3,-2,-4,4,x,x
C/C(=N\NC(=O)COc1ccccc1-c1ccccc1)c1ccc(O)cc1O,-33,7,1,-10,19*,-4,-12,29*
CC[C@H](CCCc1ccccc1OC)CCS(=O)(=O)N(C)C,x,-2,7,-1,x,3,x,x
COc1ccc(/C=C2\SC(=S)N(CCCC(=O)NNC(=O)c3ccccc3O)C2=O)cc1,33,-19,-5,6,31*,-5,-14,22*
O=C(NNC(=O)C1CCN(S(=O)(=O)c2ccc(Cl)cc2)CC1)c1ccccc1O,19,4,4,-1,34*,3,-3,31*
Cc1cccc(C(=O)Oc2ccccc2/C=N/NC(=O)c2ccc(NC(=O)C(C)(C)C)cc2)c1,-90,-66,5,-111,24*,-8,17,43*
Cc1cc(=O)oc2cc(OCC(=O)N/N=C/c3cc([N+](=O)[O-])ccc3O)ccc12,4,8,-3,4,48*,0,-14,51*
O=C1CC(N(CCc2ccccc2)C(=S)Nc2ccccc2)C(=O)N1c1ccc(Br)cc1 (stereo not drawn),-139,-140,-8,-118,24*,-1,3,3
C/C(=N\NC(=S)NCC(C)(C)C)c1cc(F)cc(F)c1O,35,3,3,8,27*,-4,-11,1
N#Cc1c(SCC(=O)Nc2nccs2)sc2c(O)cc(=O)[nH]c12,-8,-18,-3,-23,20*,-9,-13,15
SMILES,HTRA1 inhibitor,SIAE inh,DDE Tn7 FP inh,mABHD4 FP,TCR-CD3 inh,Tn6 DDE FP,BSA probe FL,TCR-CD3 conf
CCOc1cccc(/C=N/NC(=S)Nc2cc(S(=O)(=O)N3CCOCC3)ccc2N2CCOCC2)c1O,9,9,4,14,21*,3,-2,3
COC(=O)[C@H](C(C)C)N1Cc2nnn(Cc3ccccc3)c2-c2ccccc2S1(=O)=O,x,9,-7,-1,x,12,x,x
Cc1cc2c(NC(=O)CCCC(=O)O)cccc2nn1,-5,2,-8,2,-6,3,x,x
CCOC(=O)[C@@]12CN(C(=O)OC(C)(C)C)CC=C1N(Cc1ccc(OC)cc1)C(=O)[C@H]2CC(=O)N1CCOCC1,x,0,3,6,x,-3,x,x
Cc1ccc2nc(N3C(=O)C(O)=C(C(=O)c4ccc(C)o4)C3c3ccco3)sc2c1 (stereo not drawn),3,2,3,15,0,-1,x,x
CC1(C(=O)Nc2ccc(Cl)c(Cl)c2)CCN1C(=O)CCC1CCCC1 (stereo not drawn),x,-3,-3,-4,4,0,x,x
Cn1ccc2c(N3CCCCCC3)cc3c(c21)C1CCC3O1 (stereo not drawn),x,8,-2,13,22*,7,1,2
Nc1ccc(-c2nc3ccccc3o2)cc1,-5,-2,-3,1,-9,4,x,x
Cc1cc(/C=N/NC(N)=S)c(O)c(/C=N/NC(N)=S)c1,24,13,43*,15,25*,5,1,15
Oc1ccc(/C=N/n2c(-c3ccccc3)n[nH]c2=S)cc1,1,11,1,-1,7,0,x,x
Cc1nc2cc(C(=O)O)ccc2n1-c1ccccc1,1,-3,-2,2,1,-2,x,x
O=C(NCC(=O)N1CCCCCCC1)c1ccc(Cl)cc1,-2,5,-3,1,5,-5,x,x
Cc1cccc(NCC(=O)N/N=C\c2ccccn2)c1,-3,-6,-5,1,-1,-5,x,x
CN=c1c([N+](=O)[O-])nn(-c2ccc3c(c2)OCCO3)n1O,-5,9,3,-2,64*,-9,0,2
CCN1CCN(Cc2ccc(NC(=O)c3ccc(C)c(NC(=O)c4cc(-c5ccc(Br)cc5)n[nH]4)c3)cc2C(F)(F)F)CC1,-100,-57,3,-35,26*,-4,8,8
Cc1onc(-c2ccccc2Cl)c1C(=O)NNC(=O)c1ccc(F)cc1,-2,3,2,-3,-1,-2,x,x
CCC(=O)NNC(=O)c1c(O)c2ccccc2[nH]c1=O,-4,-1,1,3,33*,5,-4,24*
